Source: paper PMC2854023 (Journal of biomolecular screening, 2010)
Read-outs that look alike come from different tables or passages of the source.

Legend:
[1] = system: TNFα release by LPS-treated U937 cells; assay: TNFα release assay in PMA-activated, LPS-treated U937 cells; assay type: cell-based, human; details: for TNFα release, combined with rolipram, 3 hours LPS / TNFα release, combined with rolipram, 20 hours LPS: 10μM each, compared to rolipram alone
Summary of the method: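 U937 cells at 10^6 cells/ml in RPMI 1640 with 10% FBS were primed 17 hr with 300 ng/ml PMA. Aliquots of […] were diluted with equal medium and given 10 μM compound, alone or with rolipram, for 1 hr; vehicle was ethanol with <0.1% DMSO. LPS (25 μg/ml) followed, and supernatant TNFα was measured by ELISA at 3 or 20 h. Values are % of vehicle, 2–6 independent experiments, paired one-tailed t-test.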

PDE3B = PDE3B (Homo sapiens, UniProt Q13370); assay: Fission yeast 5FOA growth assay, PDE3B-expressing strain; assay type: cell-based; details: data not shown
Sequence of PDE3B (Q13370 whole entry, species assumed): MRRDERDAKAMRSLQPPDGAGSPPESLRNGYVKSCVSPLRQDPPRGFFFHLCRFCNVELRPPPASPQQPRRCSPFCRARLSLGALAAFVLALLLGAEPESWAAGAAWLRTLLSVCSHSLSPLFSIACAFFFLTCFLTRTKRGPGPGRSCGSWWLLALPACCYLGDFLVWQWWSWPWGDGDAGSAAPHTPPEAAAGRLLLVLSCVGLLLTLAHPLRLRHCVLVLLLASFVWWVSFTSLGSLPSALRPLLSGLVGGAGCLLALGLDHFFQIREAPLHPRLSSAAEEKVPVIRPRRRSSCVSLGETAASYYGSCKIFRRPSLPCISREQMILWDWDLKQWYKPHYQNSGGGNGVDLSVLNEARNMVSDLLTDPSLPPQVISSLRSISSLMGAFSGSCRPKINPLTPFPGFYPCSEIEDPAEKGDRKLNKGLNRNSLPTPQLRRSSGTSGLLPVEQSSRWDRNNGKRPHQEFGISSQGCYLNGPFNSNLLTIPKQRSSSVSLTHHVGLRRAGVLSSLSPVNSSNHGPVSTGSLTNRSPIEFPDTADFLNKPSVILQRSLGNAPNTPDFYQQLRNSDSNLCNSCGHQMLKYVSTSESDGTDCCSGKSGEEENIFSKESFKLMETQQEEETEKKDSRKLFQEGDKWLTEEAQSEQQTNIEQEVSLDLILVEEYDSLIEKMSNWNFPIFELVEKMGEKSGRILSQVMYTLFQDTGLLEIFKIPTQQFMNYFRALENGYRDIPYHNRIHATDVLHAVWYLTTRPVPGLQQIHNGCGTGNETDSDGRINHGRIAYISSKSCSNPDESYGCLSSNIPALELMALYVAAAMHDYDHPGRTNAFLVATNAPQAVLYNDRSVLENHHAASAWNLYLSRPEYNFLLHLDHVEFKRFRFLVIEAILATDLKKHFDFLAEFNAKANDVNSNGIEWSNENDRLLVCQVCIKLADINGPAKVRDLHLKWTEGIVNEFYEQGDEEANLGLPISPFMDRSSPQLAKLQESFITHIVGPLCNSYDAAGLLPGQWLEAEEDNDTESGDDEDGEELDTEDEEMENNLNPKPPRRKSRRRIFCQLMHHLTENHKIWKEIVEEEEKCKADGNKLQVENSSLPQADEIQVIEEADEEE
Summary of the method: (§1)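 Fission yeast 5FOA growth assays used strains each expressing one mammalian PDE, read as OD600. For cGMP-specific PDEs, strains lacked adenylate cyclase and the 5FOA medium contained 30μM to 1mM cGMP.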

PDE7B = PDE7B (Homo sapiens, UniProt Q9NP56); assay: In vitro PDE enzyme assay; assay type: biochemical; details: for IC50 on PDE7B relative to PDE7A: in vitro enzyme assays, PDE7B vs PDE7A
Sequence of PDE7B (Q9NP56 whole entry, species assumed): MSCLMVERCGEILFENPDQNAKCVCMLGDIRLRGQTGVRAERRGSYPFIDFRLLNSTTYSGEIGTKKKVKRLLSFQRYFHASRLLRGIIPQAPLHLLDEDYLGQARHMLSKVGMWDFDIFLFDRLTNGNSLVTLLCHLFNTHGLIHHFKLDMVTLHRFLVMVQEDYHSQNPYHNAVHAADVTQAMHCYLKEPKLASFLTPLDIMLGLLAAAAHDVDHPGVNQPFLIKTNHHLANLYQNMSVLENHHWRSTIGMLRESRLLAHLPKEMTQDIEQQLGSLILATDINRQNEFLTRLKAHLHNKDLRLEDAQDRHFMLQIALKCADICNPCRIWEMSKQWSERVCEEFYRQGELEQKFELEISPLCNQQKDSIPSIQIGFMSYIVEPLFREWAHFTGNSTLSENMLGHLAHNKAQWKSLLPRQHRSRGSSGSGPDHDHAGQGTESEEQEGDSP
Summary of the method: (§2)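 Radiometric PDE assay with 25nM initial 3H-cAMP for 15 min, over which the hydrolysis rate was constant. 3H-AMP was separated by Ba(OH)2 precipitation and remaining cAMP counted by scintillation. PDE7A was commercial; PDE7B was a gift. IC50 is the concentration halving the hydrolysis rate relative to vehicle controls. PDE7B Km came from Michaelis-Menten kinetics, analysed by Lineweaver-Burke and Eadie-Hofstee plots.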

PDE10A = assay: Fission yeast 5FOA growth assay, PDE10A-expressing strain; assay type: cell-based; details: 40μM compound, data not shown
Summary of the method: as §1

PDE11A = PDE11A (Homo sapiens, UniProt Q9HCR9); assay: Fission yeast 5FOA growth assay, PDE11A-expressing strain; assay type: cell-based; details: data not shown
Sequence of PDE11A (Q9HCR9 whole entry, species assumed): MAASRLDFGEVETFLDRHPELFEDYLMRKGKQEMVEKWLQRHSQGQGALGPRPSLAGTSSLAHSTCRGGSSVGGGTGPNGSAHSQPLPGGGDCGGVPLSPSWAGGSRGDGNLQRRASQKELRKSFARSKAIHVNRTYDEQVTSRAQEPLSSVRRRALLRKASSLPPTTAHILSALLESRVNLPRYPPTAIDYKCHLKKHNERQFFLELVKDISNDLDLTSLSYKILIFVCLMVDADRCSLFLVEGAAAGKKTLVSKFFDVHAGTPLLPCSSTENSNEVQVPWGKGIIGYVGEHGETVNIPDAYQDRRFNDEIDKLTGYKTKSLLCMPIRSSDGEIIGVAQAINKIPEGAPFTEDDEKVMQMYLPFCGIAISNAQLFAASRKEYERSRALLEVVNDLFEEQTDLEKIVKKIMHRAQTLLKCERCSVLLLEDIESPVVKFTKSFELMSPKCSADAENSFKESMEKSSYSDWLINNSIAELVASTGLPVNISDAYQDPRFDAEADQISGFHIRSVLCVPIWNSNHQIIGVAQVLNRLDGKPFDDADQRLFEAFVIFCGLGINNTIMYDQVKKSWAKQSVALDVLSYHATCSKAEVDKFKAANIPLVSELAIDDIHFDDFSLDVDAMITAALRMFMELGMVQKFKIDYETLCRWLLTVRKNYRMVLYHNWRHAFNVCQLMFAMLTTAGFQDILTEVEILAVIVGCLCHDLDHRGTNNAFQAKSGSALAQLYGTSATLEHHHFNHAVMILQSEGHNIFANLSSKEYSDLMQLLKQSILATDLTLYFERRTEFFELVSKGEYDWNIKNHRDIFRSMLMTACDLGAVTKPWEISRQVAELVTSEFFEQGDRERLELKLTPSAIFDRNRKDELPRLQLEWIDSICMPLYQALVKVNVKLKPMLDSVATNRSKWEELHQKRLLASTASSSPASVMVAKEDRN
Summary of the method: as §1

PDE2A = PDE2A (Homo sapiens, UniProt O00408); assay: Fission yeast 5FOA growth assay, PDE2A-expressing strain; assay type: cell-based; details: data not shown
Summary of the method: as §1

PDE1C = PDE1C (Homo sapiens, UniProt Q14123); assay: Fission yeast 5FOA growth assay, PDE1C-expressing strain; assay type: cell-based; details: data not shown
Summary of the method: as §1

mouse PDE4A1 = molecular target: T1, mouse PDE4A1 (Mus musculus, UniProt O89084); assay: Fission yeast HTS, mouse PDE4A1-expressing strain; assay type: cell-based; details: 20μM
T1 sequence (O89084 1-610 isoform O89084-2): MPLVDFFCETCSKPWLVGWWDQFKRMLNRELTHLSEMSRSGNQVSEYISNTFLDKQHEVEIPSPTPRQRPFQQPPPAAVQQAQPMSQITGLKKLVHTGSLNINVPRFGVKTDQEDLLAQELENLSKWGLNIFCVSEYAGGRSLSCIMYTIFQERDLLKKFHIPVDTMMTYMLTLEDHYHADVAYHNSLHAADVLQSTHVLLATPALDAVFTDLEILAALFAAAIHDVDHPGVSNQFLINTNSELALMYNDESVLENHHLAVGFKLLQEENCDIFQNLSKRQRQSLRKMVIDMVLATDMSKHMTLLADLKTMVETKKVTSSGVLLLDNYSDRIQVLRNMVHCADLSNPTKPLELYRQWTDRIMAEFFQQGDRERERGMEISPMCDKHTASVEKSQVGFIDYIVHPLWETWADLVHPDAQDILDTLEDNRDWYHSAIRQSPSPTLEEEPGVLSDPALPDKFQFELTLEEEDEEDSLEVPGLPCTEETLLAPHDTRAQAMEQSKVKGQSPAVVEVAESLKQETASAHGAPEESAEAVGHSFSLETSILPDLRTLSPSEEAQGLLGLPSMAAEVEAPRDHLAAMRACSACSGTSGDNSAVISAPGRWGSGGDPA

PDE8A = PDE8A (Homo sapiens, UniProt O60658); assay: Fission yeast 5FOA growth assay, PDE8A-expressing strain; assay type: cell-based; details: data not shown
Summary of the method: as §1

human PDE7B1 = human PDE7B1 (Homo sapiens, UniProt Q9NP56); assay: Fission yeast 5FOA growth assay, PDE7B-expressing strain; assay type: cell-based; details: range of concentrations, 48 hours, OD600
Sequence of human PDE7B1 (Q9NP56 whole entry): as the sequence (Q9NP56 whole entry, species assumed) above
Summary of the method: (§3)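 5FOA growth assays, run as in the PDE7A screen, used fission yeast strains expressing human PDE4A1, PDE4B2, PDE4D3 or PDE7B1 from the cgs2 locus. Compound was added over a concentration range, with DMSO kept below 0.2%. Cultures grew 48 h at 30°C. OD600 is the mean of four wells.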

human PDE7A1 = human PDE7A1 (Homo sapiens, UniProt Q13946); assay: Fission yeast 5FOA growth assay / HTS, PDE7A-expressing strain CHP1189; assay type: cell-based; details: for stimulation of 5FOA-resistant growth, PDE7A-expressing strain: range of concentrations, 48 hours, OD600; for average OD600 in PDE7A HTS: 20μM compound, 48 hours growth in 5FOA medium, duplicate
Sequence of human PDE7A1 (Q13946 whole entry): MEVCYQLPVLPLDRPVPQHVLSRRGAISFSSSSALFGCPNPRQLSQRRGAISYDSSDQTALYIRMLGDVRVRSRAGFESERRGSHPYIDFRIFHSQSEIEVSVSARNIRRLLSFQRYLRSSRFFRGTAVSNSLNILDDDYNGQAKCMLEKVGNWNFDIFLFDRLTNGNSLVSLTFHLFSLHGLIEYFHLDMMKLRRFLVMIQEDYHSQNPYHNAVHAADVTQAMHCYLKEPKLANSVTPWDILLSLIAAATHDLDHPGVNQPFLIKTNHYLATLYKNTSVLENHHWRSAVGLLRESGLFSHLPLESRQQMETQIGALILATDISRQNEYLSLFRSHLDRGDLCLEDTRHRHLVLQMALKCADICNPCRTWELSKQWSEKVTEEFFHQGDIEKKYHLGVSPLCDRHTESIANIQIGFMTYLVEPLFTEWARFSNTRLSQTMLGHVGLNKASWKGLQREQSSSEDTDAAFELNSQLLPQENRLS
Summary of the method: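 Fission yeast strain CHP1189 carries human PDE7A in place of cgs2, plus gpa2Δ, pap1Δ and fbp1-ura4/fbp1-lacZ reporters. It was grown to exponential phase in EMM with 2.5 mM cAMP, then resuspended in 5FOA medium at 1 × 10^5 cells/ml. Compounds were mostly at 20μM, in duplicate, with DMSO negative and 5mM cAMP positive controls. Growth was 48 h at 30°C, read as OD600. Per-plate Z scores were combined into a composite Z score.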

human PDE4A1 = human PDE4A1 (Homo sapiens, UniProt P27815); assay: Fission yeast 5FOA growth assay, PDE4A1-expressing strain; assay type: cell-based; details: dose response, 48 hours
Summary of the method: as §3

[2] = molecular target: full-length PDE4D2 (residues 1-507) (Homo sapiens, UniProt Q08499); assay: In vitro enzyme assay, full-length PDE4D2; assay type: biochemical; details: data not shown
Sequence of full-length PDE4D2 (residues 1-507) (Q08499 303-809): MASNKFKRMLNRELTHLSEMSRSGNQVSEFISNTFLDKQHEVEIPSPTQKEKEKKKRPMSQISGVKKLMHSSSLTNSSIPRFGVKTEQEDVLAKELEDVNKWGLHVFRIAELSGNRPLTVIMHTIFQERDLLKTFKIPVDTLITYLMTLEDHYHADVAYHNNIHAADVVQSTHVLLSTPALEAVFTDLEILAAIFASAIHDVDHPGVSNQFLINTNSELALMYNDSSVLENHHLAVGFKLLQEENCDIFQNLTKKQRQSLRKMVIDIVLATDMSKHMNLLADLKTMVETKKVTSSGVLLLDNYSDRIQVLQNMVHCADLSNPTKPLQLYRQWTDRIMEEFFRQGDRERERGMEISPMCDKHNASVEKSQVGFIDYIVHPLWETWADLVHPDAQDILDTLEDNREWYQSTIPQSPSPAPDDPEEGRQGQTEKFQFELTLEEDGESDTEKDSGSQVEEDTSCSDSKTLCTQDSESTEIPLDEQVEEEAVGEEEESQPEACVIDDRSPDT

PDE7A = PDE7A (Homo sapiens, UniProt Q13946); assay: In vitro PDE enzyme assay; assay type: biochemical
Sequence of PDE7A (Q13946 whole entry, species assumed): as the sequence (Q13946 whole entry) above
Summary of the method: as §2

PDE1B = PDE1B (Homo sapiens, UniProt Q01064); assay: Fission yeast 5FOA growth assay, PDE1B-expressing strain; assay type: cell-based; details: data not shown
Summary of the method: as §1

PDE5A = PDE5A (Homo sapiens, UniProt O76074); assay: Fission yeast 5FOA growth assay, PDE5A-expressing strain; assay type: cell-based; details: data not shown
Summary of the method: as §1

human PDE4B2 = human PDE4B2 (Homo sapiens, UniProt Q07343); assay: Fission yeast 5FOA growth assay, PDE4B2-expressing strain; assay type: cell-based; details: dose response, 48 hours
Summary of the method: as §3

human PDE4D3 = human PDE4D3 (Homo sapiens, UniProt Q08499); assay: Fission yeast 5FOA growth assay, PDE4D3-expressing strain; assay type: cell-based; details: dose response, 48 hours
Sequence of human PDE4D3 (Q08499 1-673 isoform Q08499-2): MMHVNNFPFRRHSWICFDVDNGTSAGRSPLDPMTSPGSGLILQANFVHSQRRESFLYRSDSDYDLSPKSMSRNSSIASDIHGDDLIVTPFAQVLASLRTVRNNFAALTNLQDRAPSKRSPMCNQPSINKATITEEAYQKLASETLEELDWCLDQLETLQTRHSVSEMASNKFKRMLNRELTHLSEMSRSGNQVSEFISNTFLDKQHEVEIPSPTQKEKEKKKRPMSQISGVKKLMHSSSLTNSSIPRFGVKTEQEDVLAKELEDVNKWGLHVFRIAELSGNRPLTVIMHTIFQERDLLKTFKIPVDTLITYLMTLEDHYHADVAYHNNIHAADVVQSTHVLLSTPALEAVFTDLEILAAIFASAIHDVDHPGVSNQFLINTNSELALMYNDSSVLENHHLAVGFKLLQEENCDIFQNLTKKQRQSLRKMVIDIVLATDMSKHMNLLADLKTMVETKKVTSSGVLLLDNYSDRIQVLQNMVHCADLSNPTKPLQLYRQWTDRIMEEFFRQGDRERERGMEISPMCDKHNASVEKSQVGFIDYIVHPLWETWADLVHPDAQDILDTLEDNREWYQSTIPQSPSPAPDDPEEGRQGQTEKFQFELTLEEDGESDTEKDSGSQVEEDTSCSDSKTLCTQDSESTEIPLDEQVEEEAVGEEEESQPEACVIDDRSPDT
Summary of the method: as §3

[3] = molecular target: PDE4D catalytic domain (residues 86-413 of PDE4D2) (Homo sapiens, UniProt Q08499); assay: In vitro enzyme assay, PDE4D catalytic domain; assay type: biochemical
Sequence of PDE4D catalytic domain (residues 86-413 of PDE4D2) (Q08499 388-715): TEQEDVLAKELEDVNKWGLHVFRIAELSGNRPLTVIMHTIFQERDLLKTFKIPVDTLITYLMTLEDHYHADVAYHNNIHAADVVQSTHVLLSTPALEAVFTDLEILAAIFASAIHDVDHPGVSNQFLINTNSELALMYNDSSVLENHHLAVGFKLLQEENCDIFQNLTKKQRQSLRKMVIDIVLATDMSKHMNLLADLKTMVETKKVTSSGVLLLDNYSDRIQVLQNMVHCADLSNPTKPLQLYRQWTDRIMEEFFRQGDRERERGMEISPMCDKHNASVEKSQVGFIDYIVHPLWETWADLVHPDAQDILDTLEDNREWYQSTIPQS
Summary of the method: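 PDE4D catalytic domain (PDE4D2 residues 86-413) was expressed in and purified from E. coli and tested in the 3H-cAMP hydrolysis assay with Ba(OH)2 precipitation. Enzyme was at 16 nM with 25 nM test compound across varying cAMP concentrations. A separate panel used 2μM compound against PDE4A, PDE4B and PDE4D catalytic domains.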

PDE9A = PDE9A (Homo sapiens, UniProt O76083); assay: Fission yeast 5FOA growth assay, PDE9A-expressing strain; assay type: cell-based; details: data not shown
Summary of the method: as §1

[4] = 10μM, 1 hr pretreatment, vs vehicle-treated control

## N#Cc1sc2sc(C#N)c(-c3ccco3)c2c1N [BC30, 3-amino-4-(2-furyl) thieno[2,3-b]thiophene-2,5-dicarbonitrile]
[1]
  TNFα release, combined with rolipram, 3 hours LPS: dramatic reduction of TNFα release
  TNFα release, combined with rolipram, 20 hours LPS: dramatic reduction of TNFα release
[1]; [4]
  TNFα release, compound alone, 3 hours LPS: significant reduction in TNFα release
  TNFα release, compound alone, 20 hours LPS: significant reduction in TNFα release
PDE3B
  effect on 5FOA growth, PDE3B strain: no effect on growth
PDE7B
  IC50: 3700 nM
  IC50 on PDE7B relative to PDE7A: four-fold lower IC50 on PDE7A than PDE7B
PDE7B; data not shown
  effect on Km of PDE7B: appears to increase the Km of PDE7B
PDE10A
  OD600 of PDE10A-expressing strain: 0.53
PDE11A
  effect on 5FOA growth, PDE11A strain: no effect on growth
PDE2A
  effect on 5FOA growth, PDE2A strain: no effect on growth
PDE1C
  effect on 5FOA growth, PDE1C strain: no effect on growth
Mouse PDE4A1
  activity in HTS, mouse PDE4A1 strain: very weak activity
PDE8A
  effect on 5FOA growth, PDE8A strain: no effect on growth
Human PDE7B1
  stimulation of 5FOA-resistant growth, PDE7B-expressing strain: the best inhibitor of PDE7B
Human PDE7A1; 2μM, data not shown
  PDE7A inhibition upon rescreening: one of the most effective PDE7A inhibitors
Human PDE7A1; 20μM screen, 48,176 compounds
  rank of Composite Z score in PDE7A HTS: 40
Human PDE7A1
  stimulation of 5FOA-resistant growth, PDE7A-expressing strain: very potent at low micromolar concentrations
Human PDE4A1
  effect on 5FOA growth, human PDE4A1 strain: no effect on the growth
[2]
  effect on activity of full-length PDE4D2: neither BC30 nor the other compounds that stimulate the catalytic domain of PDE4D affect the activity of the full-length PDE4D2
PDE7A
  IC50: 1100 nM
PDE1B
  effect on 5FOA growth, PDE1B strain: no effect on growth
PDE5A
  effect on 5FOA growth, PDE5A strain: no effect on growth
Human PDE4B2
  effect on 5FOA growth, human PDE4B2 strain: no effect on the growth
Human PDE4D3
  effect on 5FOA growth, human PDE4D3 strain: no effect on the growth
[3]; 25 nM compound, varying cAMP
  effect on Vmax of PDE4D catalytic domain: doubling the Vmax
[3]; 2μM compound, data not shown
  effect on cAMP hydrolysis by PDE4D catalytic domain: significantly stimulate cAMP hydrolysis
[3]; enzyme concentration 16 nM
  concentration producing the maximum increase in PDE4D catalytic domain activity: 25 nM
PDE9A
  effect on 5FOA growth, PDE9A strain: no effect on growth

## Cc1ccc([N+](=O)[O-])cc1S(=O)(=O)N(C)C [BRL50481, 3-(N,N-dimethylsulfonamido)-4-methyl-nitrobenzene, reference compound]
[1]
  TNFα release, combined with rolipram, 3 hours LPS: modestly enhances the rolipram-mediated reduction of TNFα release
  TNFα release, combined with rolipram, 20 hours LPS: modestly enhances the rolipram-mediated reduction of TNFα release
PDE7B
  IC50 on PDE7B relative to PDE7A: 80 fold
Human PDE7B1
  stimulation of 5FOA-resistant growth, PDE7B-expressing strain: rather poor inhibitor of PDE7B, equal to BC11 and BC39, and far less effective than BC30
Human PDE7A1
  stimulation of 5FOA-resistant growth, PDE7A-expressing strain: most effective compound for stimulation of 5FOA-resistant growth
PDE7A; read-out: IC50 against PDE7A, in vitro enzyme assay
  IC50: ~150 nM

## CC(=O)O[C@@H]1CC[C@@]2(C)[C@@H](CC[C@@H]3[C@@H]2CC[C@]2(C)C(=O)CC[C@@H]32)C1 [androsterone acetate]
Human PDE7A1
  average OD600 in PDE7A HTS: > 0.821

## C[C@]12CCC(=O)C=C1C=C[C@@H]1[C@@H]2CC[C@@]2(C)[C@H]1CC[C@@]21CCC(=O)O1 [canrenone, reference compound]
Human PDE7A1
  average OD600 in PDE7A HTS: > 0.821

## COc1ccc(C2CNC(=O)C2)cc1OC1CCCC1 (centres unmarked) [rolipram, reference compound]
[1]; [4]
  TNFα release, compound alone, 20 hours LPS: significant reduction in TNFα release
